Source: PubChem BioAssay
The list is not random: actives were taken first. Their share in the collection is about 2.4%.
Runt-SMMHC FRET – inhibitors of RUNX1 Runt–CBFb-SMMHC binding, primary screen, biochemical, FRET, Cerulean-Runt, Venus-CBFb-SMMHC, uHTS | Runt-related transcription factor 1 (Homo sapiens) + Core-binding factor subunit beta … | Cerulean-Runt/Venus-CBFb-SMMHC FRET ratio 530/480, 1 h | inhibition, % at 20 µM | 220,000 compounds, 0.74% hits;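 active = mean inhibition across duplicate retests at 20 µM reaching about 50%, limit read from the data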;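 note: inhibitors lower the FRET ratio by blocking Runt binding to CBFb-SMMHC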
RanGTP-Imp inh – inhibitors of RanGTP-importin-beta interaction, primary screen, biochemical, FRET, CFP-Ran, YFP-importin-beta, homogeneous; inhibition, % (concentration not given with the values); cell-free CFP-Ran/YFP-importin-beta FRET ratio; 300,000 compounds, 1.1% hits;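 active = more than half of the replicate wells show a fall in the fluorescence ratio signal beyond about 16%, limit read from the data, passing the limit was not always enough; inconclusive = exactly half of the replicate wells pass the set limit; inactive = fewer than half of replicates pass the limit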
EBV gp42 block – Epstein-Barr virus gp42 inhibitors, primary screen, biochemical, uHTS, fluorescence polarization; Glycoprotein 42 (Epstein-Barr virus (strain AG876)), Q1HVG2; Fluorescence polarization binding assay, mP read-out; inhibition, % (tested at 21.74 µM); 220,000 compounds, 0.42% hits; in the data active = inhibition above about 50%
LANA-H2A inh – blockers of LANA interaction with H2A/H2B – biochemical, FP readout, HTS, primary screen; AID 2629, 2010; 320,000 compounds, 0.6% hits; inhibition, % (test concentration not listed); cell-free LANA-H2A/H2B peptide, fluorescence polarization; in the data active = inhibition mostly above about 10%, no sharp cut-off; inactive = mostly below about 6.7%
Target sequence (Q9QR71 whole entry, looked up): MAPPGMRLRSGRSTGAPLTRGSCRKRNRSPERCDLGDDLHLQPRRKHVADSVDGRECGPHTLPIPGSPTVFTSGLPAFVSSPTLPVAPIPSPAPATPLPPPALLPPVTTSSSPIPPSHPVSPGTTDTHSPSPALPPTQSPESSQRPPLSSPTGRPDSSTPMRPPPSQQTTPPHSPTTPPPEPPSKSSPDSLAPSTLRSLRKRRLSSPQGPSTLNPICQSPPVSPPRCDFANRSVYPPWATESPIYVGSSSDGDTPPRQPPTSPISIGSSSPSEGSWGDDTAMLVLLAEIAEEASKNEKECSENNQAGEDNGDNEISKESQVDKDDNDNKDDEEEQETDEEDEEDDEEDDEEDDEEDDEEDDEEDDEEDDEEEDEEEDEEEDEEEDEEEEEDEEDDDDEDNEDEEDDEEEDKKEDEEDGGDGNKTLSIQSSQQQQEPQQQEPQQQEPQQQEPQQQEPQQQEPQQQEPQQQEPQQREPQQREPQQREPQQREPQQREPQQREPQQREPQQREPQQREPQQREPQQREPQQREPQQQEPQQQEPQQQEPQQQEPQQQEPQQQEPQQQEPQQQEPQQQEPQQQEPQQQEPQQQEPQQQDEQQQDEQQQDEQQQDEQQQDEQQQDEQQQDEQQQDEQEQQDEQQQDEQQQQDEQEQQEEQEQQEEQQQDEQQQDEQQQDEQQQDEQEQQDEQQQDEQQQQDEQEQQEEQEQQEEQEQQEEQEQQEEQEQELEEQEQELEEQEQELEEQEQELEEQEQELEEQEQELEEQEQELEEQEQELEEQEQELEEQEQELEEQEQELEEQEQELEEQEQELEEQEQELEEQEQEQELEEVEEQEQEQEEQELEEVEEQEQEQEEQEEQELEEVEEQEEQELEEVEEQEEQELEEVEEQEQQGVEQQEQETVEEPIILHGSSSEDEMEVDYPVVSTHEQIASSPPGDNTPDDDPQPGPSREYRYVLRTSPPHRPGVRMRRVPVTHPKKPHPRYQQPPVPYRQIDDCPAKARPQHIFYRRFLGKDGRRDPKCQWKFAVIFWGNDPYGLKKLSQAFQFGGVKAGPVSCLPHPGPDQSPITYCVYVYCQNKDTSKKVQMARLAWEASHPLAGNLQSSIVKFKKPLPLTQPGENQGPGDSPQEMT
Runt-CBFb FRET – inhibitors of RUNX1 Runt–CBFb binding, primary screen, biochemical, FRET, Cerulean-Runt, Venus-CBFb, uHTS | Cerulean-Runt/Venus-CBFb FRET ratio 530/480, 1 h | inhibition, % at 20 µM | 220,000 compounds, 0.46% hits;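 active = inhibition over about 50% at 20 µM in the single-dose screen, limit read from the data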
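Measured by: fluorescence energy transfer, 422 nm excitation, 530/480 nm emission; test system: Cerulean-tagged RUNX1 Runt domain (FRET donor) fusion protein; buffer or medium: Tris pH 7.5 buffer with BSA; compound: one dose, 20 µM compound, 1% DMSO; times: two 1 h room-temperature incubations shielded from light; benchmarks: unlabeled CBFb 5 µM, positive control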
MEX-5 binding – MEX-5 zinc finger RNA-binding disruptors – biochemical, C. elegans, fluorescence polarization, MLPCN library, primary screen | MEX-5/FITC-TCR2 RNA binding; active compounds read low | activity score (negative = inhibition of binding), % at 10 µM | 300,000 compounds, 0.38% hits;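 active = inhibition past about -25% in most replicates, and total fluorescence under double the plate's negative control median, limit read from the data; inconclusive = replicates evenly split on the limit, or fluorescence at least double controls; inactive = too little inhibition in most replicates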
Hits are given with their value; - = inactive; ? = inconclusive; . = no result shown; + = active, no number.

SMILES	Runt-SMMHC FRET	RanGTP-Imp inh	EBV gp42 block	LANA-H2A inh	Runt-CBFb FRET	MEX-5 binding
COCc1cc(=O)n2c([nH]c3ccccc32)c1C#N	58.9	-	-	-	-	-
O=C1NC(=O)C(CC(=O)N(Cc2cccs2)C2(C(=O)NC3CCCCC3)CCCCC2)N1 (stereo not drawn)	-	?	-	-	-	-
O=C1c2c(O)ccc(O)c2C(=O)c2c(NCCNCCO)ccc(NCCNCCO)c21	.	.	.	77	.	.
CCCc1cc(SCC(=O)Nc2c(C)n(C)n(-c3ccccc3)c2=O)n2c(nc3ccccc32)c1C#N	-	-	-	-	-	-
COc1ccc(N(C(=O)c2snc(C(N)=O)c2N)C(C(=O)NC2CCCCC2)c2ccc(F)cc2)c(OC)c1 (stereo not drawn)	.	?	.	18	.	-
Cc1ccccc1/C=C1\Oc2ccccc2C1=O	.	.	.	57	.	.
Cn1c(CCN2CCN(c3ccccn3)CC2)nc2cc(NS(=O)(=O)c3ccc(Cl)cc3)ccc21	.	?	.	-	.	-
Cc1cccn2c(=O)c3cc(C(=O)NC4CCCCC4)c(=N)n(Cc4ccccc4)c3nc12	.	186	.	-	.	?
Cc1ccc2cc3c(NC(=O)C4CCCO4)nn(CC(C)C)c3nc2c1 (stereo not drawn)	-	31.4	-	-	-	-
CCc1ccc(N2C(=O)CN(Cc3ccccc3)C2=S)cc1	.	-	.	-	.	-
CCn1c2ccccc2c2cc([N+](=O)[O-])ccc21	-	-	-	-	-	-
Cc1ccc2nc(Nc3ccc4[nH]c(=O)[nH]c4c3)c(-n3nc(C)cc3C)nc2c1	-	40	-	-	-	-
Clc1cncc(Cl)c1NNc1c2ccccc2nc2ccccc12	82.6	22.9	-	-	128.4	.
Cc1cc(NC(=O)C2CC(=O)N(c3cccc(Cl)c3)C2)no1 (stereo not drawn)	.	-	.	11.1	.	-
COC(=O)C(Nc1nccs1)(OC)C(F)(F)F (stereo not drawn)	-	?	59.6	-	-	-
CCCCn1c(O)c(N=Nc2ccccn2)c2ccccc21	-	-	-	-	-	-31
O=C1N/C(=C/c2ccc(N3CCOCC3)o2)C(=O)N1c1ccccc1	-	.	-	-	-	.
CC(=O)Nc1sc(C)c(C)c1C(=O)OCC(=O)N(C)c1c(N)n(Cc2ccccc2)c(=O)[nH]c1=O	.	?	.	-	.	-
CCN(CC)C(=O)Cn1c(=O)c2ccccc2n2c(=S)sc(-c3cccc(C)c3)c12	-	-	-	-	-	-67
COc1cccc(OC)c1C(=O)Nc1sc2c(c1C(N)=O)CCN(Cc1ccccc1)C2	.	134	.	-	.	-
CCCCC1=CC2=C(c3ccco3)C(=O)C(C)(OC(=O)c3ccc(OC)cc3)C(=O)C2=CN1CCN1CCOCC1 (stereo not drawn)	-	-	-	-	-	-38
CN1CCN(CCCNC(=O)Nc2cccc3ccccc23)CC1	-	-	-	-	-	-
O=c1c(-c2cc3ccccc3o2)[n+]([O-])c2ccccc2n1OCc1ccccn1	-	-	-	-	-	-
COc1ccc(C(=O)N2N=C(c3cccc(NS(C)(=O)=O)c3)CC2c2cccs2)cc1 (stereo not drawn)	.	-	.	-	.	-
CC(C)Cc1nnc(NC(=O)CCC(=O)N2CCN(c3ccccc3F)CC2)s1	.	154	.	-	.	-
Cc1nnc(NC(=O)CSc2nnc3ncccn23)s1	.	-	.	-	.	-
CC(=O)NS(=O)(=O)c1ccc(NS(=O)(=O)c2ccc(F)cc2)cc1	-	-	-	-	89.3	-
Cc1nc2ccc(NC(=O)[C@@H](NC(=O)c3c(F)cccc3F)C(C)C)cc2s1	.	.	.	+	.	.
CCc1ccc(NC(=O)c2noc3c2CCCCC3)cc1	-	-	-	-	-	-
O=C(CSc1ccccc1F)NC(=O)c1ccc(Cl)cc1	.	.	.	-	.	.
